Compounds with a hit are over-represented: about 3.5% of the library has one in this group of screens.
MrgX1 ag: human MrgX1 receptor agonism, primary screen; Q96LB2; MrgX1-HEK293 cells, Fluo-4 calcium fluorescence, agonist mode; active compounds read high; B-score at 10 µM; 310,000 compounds, 0.44% hits;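 active = calcium response B-score plate-corrected fluorescence ratio at least 3 library SD, with starting fluorescence B-score inside 5 SD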
Target sequence (Q96LB2 whole entry, looked up): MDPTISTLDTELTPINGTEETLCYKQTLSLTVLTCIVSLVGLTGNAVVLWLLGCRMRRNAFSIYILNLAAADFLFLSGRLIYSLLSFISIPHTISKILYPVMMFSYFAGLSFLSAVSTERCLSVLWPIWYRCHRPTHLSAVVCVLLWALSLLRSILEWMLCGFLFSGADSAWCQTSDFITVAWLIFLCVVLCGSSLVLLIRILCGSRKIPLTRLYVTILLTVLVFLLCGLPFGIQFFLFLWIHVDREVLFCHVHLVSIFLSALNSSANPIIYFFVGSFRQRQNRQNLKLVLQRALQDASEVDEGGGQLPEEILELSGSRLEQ
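times = overnight plating, then 30 min 37 °C plus 30 min room-temperature dye loading | assay system = stable human MrgX1 HEK293 cell line | input = fifteen thousand cells per well | signal = kinetic calcium dye fluorescence, Fluo-4 NW | dosing = compound delivered in addition one of three | read-out = B-scored fluorescence response ratio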
RGS4 inh: human RGS4 inhibition. 310,000 compounds, 0.45% hits. B-score at 10 µM. HEK293 M3R/RGS4 inducible, Fluo-4 calcium flux; active compounds read high; triggered by carbachol at its EC20. AID 463165. P49798;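 active = B-score, a plate-corrected calcium signal, over three deviations above library mean, with baseline fluorescence within five deviations of library mean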;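 note: RGS4 expression induced by doxycycline in cells with stable M3 receptor; B-score is computed from the integrated fluorescence ratio over baseline after carbachol; higher B-score means a larger calcium signal and so more RGS4 inhibition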
Target sequence (P49798 whole entry, looked up): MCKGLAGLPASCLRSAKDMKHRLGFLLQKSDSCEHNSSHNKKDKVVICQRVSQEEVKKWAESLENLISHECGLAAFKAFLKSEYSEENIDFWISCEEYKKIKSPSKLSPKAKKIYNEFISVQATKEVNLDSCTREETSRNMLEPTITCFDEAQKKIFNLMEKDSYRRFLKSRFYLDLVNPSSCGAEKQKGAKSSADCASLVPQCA
MrgX1 antag: human MrgX1 receptor antagonism, primary screen | MRGX1-HEK293 calcium flux, Fluo-4, BAM8-22 antagonism; active compounds read low | B-score at 10 µM | Q96LB2 | 310,000 compounds, 1.3% hits;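 active = calcium-response B-score plate-corrected more than 3 library SD below zero, starting fluorescence within 5 deviations, no agonist response on first addition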;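 note: peak minus trough fluorescence over baseline after final BAM8-22 challenge near maximal dose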
RGS4 act: potentiators or activators of RGS4. HEK293 M3R/inducible RGS4, carbachol calcium flux Fluo4; active compounds read low. B-score at 10 µM. 310,000 compounds, 0.92% hits;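 active = B-score of the integrated calcium signal more than 4 SD below the library mean, with starting fluorescence not abnormally high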;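 note: negative B-score means reduced calcium response which marks RGS4 activation or potentiation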
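test system = HEK293 cells with stable M3R and inducible RGS4 | schedule = recording 10 s baseline at 1 Hz, 100 s post-agonist | technique = Fluo4-AM (2 µM) calcium-flux fluorescence, kinetic read | measure = Agonist-evoked peak-minus-minimum fluorescence over baseline, integrated ratio, B score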
MrgX1 PAM: allosterically activates human MrgX1 receptor signaling; 310,000 compounds, 0.63% hits; MrgX1-HEK293, Fluo-4 calcium flux, FDSS; active compounds read high; B-score at 10 µM; AID 588675; Q96LB2;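 active = plate-corrected calcium response at least 3 library SD above typical, normal starting fluorescence, not activating the receptor alone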;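 note: compound read alongside a low EC10 to EC30 dose of BAM8-22 agonist; peak minus trough fluorescence over baseline measured at the second addition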
MrgX1 allo conf: human MrgX1 positive allosteric modulation, re-confirmation; shares compounds with MrgX1 PAM; MrgX1-HEK293, Fluo-4 calcium fluorescence, FDSS; activation (ratio percentage), % at 10 µM; 1,200 compounds, 13% hits; AID 602413;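 active = ratio at least 3 SD above the weak peptide control, stable starting fluorescence, no direct agonism earlier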;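 note: compound followed by low BAM8-22 agonist challenge near EC20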
MrgX1 antag conf: confirmation of human MrgX1 receptor antagonists. shares compounds with MrgX1 antag. MrgX1-HEK293, BAM8-22 calcium flux, Fluo-4; active compounds read low. remaining BAM8-22 calcium response % of control (active compounds read low), % at 10 µM. 2,300 compounds, 19% hits;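 active = remaining agonist calcium response no higher than 100% minus 3 SD of agonist-only control wells, with starting fluorescence near control levels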;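 note: agonist BAM8-22 given at a near maximal EC90 to ECmax level; peak minus minimum fluorescence divided by baseline after agonist addition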
HEK293 Ca flux: MrgX1 antagonist counter-screen hit in parental HEK293 cells; shares compounds with MrgX1 antag; Fluo-4 calcium fluorescence, FDSS; fluorescence ratio F(max-min)/F0 at 10 µM; 4,000 compounds, 2% hits; AID 624111;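 active = duplicate-averaged calcium fluorescence ratio at least three times the standard deviation of buffer wells, a nonspecific response in parental cells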
HEK293 Ca counter: MrgX1 allosteric activator counter-screen hit in parental HEK293 cells | shares compounds with MrgX1 antag | parental HEK293 calcium flux, Fluo-4 fluorescence ratio; active compounds read high | fluorescence ratio F(max-min)/F0 at 10 µM | 4,000 compounds, 0.4% hits | AID 624114;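 active = calcium fluorescence ratio, averaged over duplicates, at least 3 SD of the buffer-well ratio, meaning a nonspecific response in receptor-free cells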;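 note: untransfected parental HEK293 lacking MrgX1 used as counterscreen for MrgX1 allosteric activators; fluorescence change taken during the second addition on a kinetic imager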
HEK293 Ca cntr2: counter-screen for MrgX1 activators: effect in parental HEK293 cells; shares compounds with MrgX1 antag; Fluo-4 calcium fluorescence (FDSS); active compounds read high; fluorescence ratio F(max-min)/F0 at 10 µM; 4,000 compounds, 8.7% hits;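 active = calcium fluorescence ratio at least three times the spread of buffer wells, meaning a non-specific response in parental cells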
Numbers without * were called inactive; i = inactive; . = no result given.

SMILES | MrgX1 ag | RGS4 inh | MrgX1 antag | RGS4 act | MrgX1 PAM | MrgX1 allo conf | HEK293 Ca flux | HEK293 Ca counter | HEK293 Ca cntr2 | others
Cc1cc(Br)cn2cc(C(=O)O)nc12 | i | i | i | i | i | . | . | . | .
Cc1ccccc1OCCNc1ccc(C(F)(F)F)cc1[N+](=O)[O-] | i | i | i | i | i | . | . | . | .
COc1cccc(CNc2ccc([N+](=O)[O-])cc2Cl)c1O | i | i | i | i | 24.6* | 13.0%* | i | i | i
CC(=O)c1ccc(OCC(=O)NC2CCCN(Cc3ccccc3F)C2)cc1 (centres undefined) | . | i | . | i | . | . | . | . | .
CC1CCCC(C)N1C(=O)c1cc(-c2ccc(Cl)c(Cl)c2)on1 (centres undefined) | i | i | i | i | 7.82* | i | i | i | i
Cc1cc(Cl)ccc1OC(C)C(=O)Nc1ccccc1N1CCOCC1 (centres undefined) | i | i | i | i | 15.1* | i | i | i | i
CN1CCC(Oc2ccccc2Sc2ccc(C(F)(F)F)cc2)CC1 | i | i | i | i | i | . | . | . | .
O=[N+]([O-])c1ccccc1S(=O)(=O)Oc1ccc(/C=N/n2cnnc2)cc1 | i | i | i | i | i | . | . | . | .
CCOC(=O)c1c(-c2ccsc2)csc1N | i | i | i | i | 8.6* | i | i | i | i
Cc1ccc(C)c(S(=O)(=O)N2CCCC2CNC(=O)C(=O)NCCN2CCOCC2)c1 (centres undefined) | i | i | i | i | i | . | . | . | .
Cc1nc(Nc2ccccc2)sc1C(=O)Nc1ccccc1 | i | i | i | i | i | . | . | . | .
Cc1sc2ncn(C(C)C(=O)OC3CCCCC3)c(=O)c2c1C (centres undefined) | i | i | i | i | 9.19* | i | i | i | i
O=C(O)C1Sc2[nH]c(=O)sc2C2c3cc(Br)ccc3OC(=O)C12 (centres undefined) | i | i | i | i | 6.49* | i | i | i | i
Cc1ccc(S(=O)(=O)ON2C(=O)c3ccccc3C2=O)c(C)c1 | i | . | i | . | 35.8* | i | i | i | i
COc1ccc(C(=O)NC2CCN(C(=S)Nc3ccc(C)cc3)CC2)cc1 | i | i | -4.75* | i | i | . | i | i | i | MrgX1 antag conf=i
COCCCN1C(=O)C2C(C(=O)Nc3cc(C)cc(C)c3)C3C=CC2(O3)C1C(=O)NC1CCCCC1 (centres undefined) | i | i | i | i | i | . | . | . | .
O=C(CSc1nnc(CNC(=O)c2ccccc2F)o1)NC1CCCCC1 | i | i | i | i | 6.48* | i | i | i | i
COc1ccccc1CNC(=O)c1oc2ccccc2c1C | i | i | i | i | 6.66* | i | i | i | i
CC1(C)CCCN(Cc2c(O)ccc3c(=O)c(-c4nc5ccccc5s4)c(N)oc23)C1 | i | i | i | i | i | . | . | . | .
O=S(=O)(c1ccccc1Br)N1CCN(c2ncccn2)CC1 | i | i | i | i | 6.73* | i | i | i | i
O=C(COC(=O)c1cccc(O)c1)Nc1ccc(OC(F)F)cc1 | i | i | i | i | 10.2* | i | i | i | i
CCC(Oc1ccc(C)cc1)C(=O)Nc1ccc(S(=O)(=O)Nc2cc(C)on2)cc1 (centres undefined) | i | i | i | i | i | . | . | . | .
O=C(CN1CCC(O)(c2cccc(F)c2)CC1)NCCc1c[nH]c2ccccc12 | i | i | i | i | 7.64* | i | i | i | i
C=CCNc1ncnc2c1[nH]c1ccccc12 | i | i | i | i | i | . | . | . | .
COc1cccc(/C=C(\C#N)c2nc3ccccc3[nH]2)c1OCC(=O)O | i | i | i | i | i | . | . | . | .
SMILES | MrgX1 ag | RGS4 inh | MrgX1 antag | RGS4 act | MrgX1 PAM | MrgX1 allo conf | HEK293 Ca flux | HEK293 Ca counter | HEK293 Ca cntr2 | others
CCOc1ccc(C(=O)OCC(=O)NC2CCCC2)cc1OCC | i | i | i | i | i | . | . | . | .
COC1=C(Nc2ccc(O)cc2)C(=O)c2ccccc2C1=O | i | i | i | i | i | . | . | . | .
CCC(C)NCCOc1ccccc1C (centres undefined) | i | i | i | i | 12.7* | i | i | i | i
CC(=O)NC(CC(=O)N(Cc1ccccc1)c1cccc(C)c1)c1ccccc1 (centres undefined) | i | i | i | i | 8.58* | i | i | i | 99.3*
O=C(O)CCCCCCCCc1cn(CCc2c[nH]c3ccccc23)nn1 | i | i | i | i | i | . | . | . | .
Cc1ccc(S(=O)(=O)Oc2ccc(/C=C3\C(=N)N4N=C(S(C)(=O)=O)SC4=NC3=O)cc2)cc1 | i | i | i | i | i | . | . | . | .
Cc1ccc(NC2=NC(c3ccccc3)n3c(nc(C)cc3=O)N2)c(C)c1 (centres undefined) | i | i | i | i | 122* | i | i | i | i
c1ccc2c(c1)C(=NCC1CCCO1)NC2=NCC1CCCO1 (centres undefined) | i | i | i | i | i | . | . | . | .
NC(=O)COC(=O)c1cccc(S(=O)(=O)N2CCCCC2)c1 | i | i | i | i | 10.6* | i | i | i | i
O=C(Nc1ncc2c(n1)-c1ccccc1CC2)c1cccc(Cl)c1 | i | i | i | i | i | . | . | . | .
NC(=O)c1ccsc1NC(=O)COC(=O)Cc1c[nH]c2ccccc12 | i | i | i | i | 8.87* | 26.8%* | i | i | i
